Experimental data reported in ChEMBL document CHEMBL5365533, “DNA major versus minor groove occupancy of monomeric and dimeric crystal violet derivatives. Toward structural correlations” (Bioorg Med Chem, 2023).
Activity calls are given as the source filed them. The rule behind the calls is not given here.

What was measured:
DNA [1] = assay: Displacement of Ethidium bromide from (AT)5 (5'-GGGATATA-TATATCCC-3') DNA (unknown origin)/EtBr complex assessed as decrease in initial absorbance of DNA by crystal violet staining based analysis; format: nucleic-acid assay
DNA [2] = assay: Displacement of Ethidium bromide from A5T5 (5'-GGGAAAAATTTTTCCCCC-3') DNA (unknown origin)/EtBr complex assessed as decrease in initial absorbance of DNA by crystal violet staining based analysis; format: nucleic-acid assay
[3] = Binding affinity to DDD hairpin DNA (unknown origin) assessed as binding constant at 100 uM by ITC analysis
In short: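 Isothermal titration calorimetry of DDD hairpin (10 μM in cell) titrated with ligand (100 μM in syringe), 10 mM Tris-HCl pH 7.0, 30 °C; 25 injections of 10 μL. Heats of dilution subtracted; single-site binding model fitted; K averaged from triplicate experiments.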

[4] = Displacement of Ethidium bromide from G5C5 (5'-AAAGGGGG-CCCCCTTT-3') DNA (unknown origin)/EtBr complex assessed as decrease in initial absorbance of DNA by crystal violet staining based analysis
Calf thymus DNA [5] = assay: Binding affinity to calf thymus DNA assessed as change in melting temperature by UV thermal denaturation assay; format: nucleic-acid assay; conditions: Bos taurus
In short: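 CT DNA in 10 mM Tris-HCl pH 7.0 at a DNA:ligand ratio of 30:1, in 1 cm quartz cuvettes. Absorbance read every 2 °C from 25 to 95 °C, heating at 1 °C/min. Tm taken from first-derivative plots.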

[6] = Displacement of Ethidium bromide from DDD (5-CGAATT-3') hairpin DNA (unknown origin)/EtBr complex assessed as decrease in initial absorbance of DNA by crystal violet staining based analysis
Calf thymus DNA [7] = assay: Binding affinity to calf thymus DNA assessed as hypochromic shift by UV spectroscopic analysis; format: nucleic-acid assay; conditions: Bos taurus
In short: (§1)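 UV titration in 10 mM Tris-HCl pH 7.0 with ligand fixed at 5.0 μM and CT DNA:ligand ratios of 0:1, 1:1, 2:1, 5:1, 10:1 and 30:1.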

[8] = Displacement of Ethidium bromide from NFAT1 (5-GAAAAA-3') hairpin DNA (unknown origin)/EtBr complex assessed as binding constant by crystal violet staining based analysis
[9] = Binding affinity to DDD (5-CGAATT-3') hairpin DNA (unknown origin) assessed as binding constant by isothermal titration calorimetry
Calf thymus DNA [10] = assay: Binding affinity to calf thymus DNA assessed as bathochromic shift by UV spectroscopic analysis; format: nucleic-acid assay; conditions: Bos taurus; in short: as §1
Calf thymus DNA [11] = assay: Binding affinity to calf thymus DNA in Tris-HCl buffer at pH 7.0 assessed as minimal change in viscosity incubated for 30 mins by Ostwald viscometer analysis; format: nucleic-acid assay; conditions: Bos taurus
In short: (§2)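 Ostwald viscometer at 23.0 ± 1 °C. CT DNA held at 300 μM/bp in 10 mM Tris-HCl pH 7.0 with ligand or ethidium at 0–26 μM, incubated 30 min before timing flow. (η/η0)^1/3 plotted against [ligand]/[DNA]; three replicates, SD shown.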

[12] = Displacement of Ethidium bromide from STAT6 (5'-TCCTAG-3') hairpin DNA (unknown origin)/EtBr complex assessed as binding constant by crystal violet staining based analysis
[13] = Displacement of Ethidium bromide from NFAT1 (5-GAAAAA-3') hairpin DNA (unknown origin)/EtBr complex assessed as decrease in initial absorbance of DNA by crystal violet staining based analysis
[14] = Displacement of Ethidium bromide from G6 (5'-GGGGGG-3') hairpin DNA (unknown origin)/EtBr complex assessed as decrease in initial absorbance of DNA by crystal violet staining based analysis
Calf thymus DNA [15] = assay: Binding affinity to calf thymus DNA in Tris-HCl buffer at pH 7.0 assessed as rigidification of DNA from intercalation of drug incubated for 30 mins by Ostwald viscometer analysis; format: nucleic-acid assay; conditions: Bos taurus; in short: as §2
[16] = Displacement of Ethidium bromide from cMyc (5'-CACGTG-3') hairpin DNA (unknown origin)/EtBr complex assessed as decrease in initial absorbance of DNA by crystal violet staining based analysis
[17] = Displacement of Ethidium bromide from STAT6 (5'-TCCTAG-3') hairpin DNA (unknown origin)/EtBr complex assessed as decrease in initial absorbance of DNA by crystal violet staining based analysis
AT rich DNA [18] = assay: Displacement of Ethidium bromide from AT3 (5'-ATATAT-3') hairpin DNA (unknown origin)/EtBr complex assessed as decrease in initial absorbance of DNA by crystal violet staining based analysis; format: nucleic-acid assay
Calf thymus DNA [19] = assay: Binding affinity to calf thymus DNA in Tris-HCl buffer at pH 7.0 assessed as lengthening of DNA from intercalation of drug incubated for 30 mins by Ostwald viscometer analysis; format: nucleic-acid assay; conditions: Bos taurus; in short: as §2
AT rich DNA [20] = assay: Displacement of Ethidium bromide from AT3 (5'-ATATAT-3') hairpin DNA (unknown origin)/EtBr complex assessed as binding constant by crystal violet staining based analysis; format: nucleic-acid assay
DNA [21] = assay: Binding affinity to pUC-19 plasmid DNA (unknown origin) assessed as DNA cleavage incubated for 30 mins in presence of BamHI restriction enzyme by ethidium bromide staining based agarose gel electrophoresis analysis; format: nucleic-acid assay
In short: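 pUC-19 linearized with AlwNI (37 °C, 30 min), enzyme heat-killed at 80 °C for 20 min, then incubated with varying ligand concentrations. BamHI digestion for 30 min at 37 °C. Run on 1% agarose containing ethidium bromide, 120 V for 40 min; visualized by UV transillumination.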

[22] = Displacement of Ethidium bromide from cMyc (5'-CACGTG-3') hairpin DNA (unknown origin)/EtBr complex assessed as binding constant by crystal violet staining based analysis
Calf thymus DNA [23] = assay: Ratio of Kapp for displacement of ethidium bromide from calf thymus DNA/EtBr complex to Kapp for displacement of ethidium bromide from calf thymus DNA/EtBr in presence of methyl green; format: nucleic-acid assay; conditions: Bos taurus
In short: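 Fluorescence titration of CT DNA (1.0 μM/bp) plus ethidium (0.5 μM), with or without netropsin or methyl green (0.5 μM each), against increasing ligand in 10 mM Tris-HCl pH 7.0. Excitation 520 nm, emission 590 nm, read after 3 min equilibration. C50 is the concentration giving 50% fluorescence loss; Kapp = 9.5×10^6 M⁻¹ × C_ethidium/C50.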

Calf thymus DNA [24] = assay: Binding affinity to calf thymus DNA in Tris-HCl buffer at pH 7.0 assessed as decrease in viscosity incubated for 30 mins by Ostwald viscometer analysis; format: nucleic-acid assay; conditions: Bos taurus; in short: as §2
Calf thymus DNA [25] = assay: Binding affinity to calf thymus DNA in Tris-HCl buffer at pH 7.0 assessed as differential groove occupancy at 100 uM by ITC analysis; format: nucleic-acid assay; conditions: Bos taurus
In short: (§3)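 ITC of CT DNA (100 μM/bp in cell) titrated with ligand (100 μM in syringe), 10 mM Tris-HCl pH 7.0; 25 injections of 10 μL at 30 °C, or for one ligand 50 injections of 5 μL at 27 °C. Buffer-into-DNA heats subtracted; single-site model gives K, N, ΔH and ΔS.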

Calf thymus DNA [26] = assay: Binding affinity to calf thymus DNA in Tris-HCl buffer at pH 7.0 assessed as change in enthalpy at 100 uM by isothermal titration […] analysis; format: nucleic-acid assay; conditions: Bos taurus; in short: as §3
[27] = Binding affinity to DDD hairpin DNA (unknown origin) in Tris-HCl buffer at pH 5.0 assessed as reduction in base stacking band formation at 280nm at 1 mM incubated for 5 mins by CD spectra analysis
In short: (§4)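 Ligand (1 mM stock) added in small aliquots to DDD hairpin (8.8 μM) in 10 mM Tris-HCl pH 5.0; mixed by inversion and incubated 5 min at 20 °C. CD recorded 215–350 nm in 0.5 nm steps as the average of three scans.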

Calf thymus DNA [28] = assay: Binding affinity to calf thymus DNA in Tris-HCl buffer at pH 7.0 assessed as change in entropy at 100 uM by isothermal titration […] analysis; format: nucleic-acid assay; conditions: Bos taurus; in short: as §3
[29] = Binding affinity to DDD hairpin DNA (unknown origin) in Tris-HCl buffer at pH 5.0 assessed as negative induced CD bands formation at 310nm at 1 mM incubated for 5 mins by CD spectra analysis; in short: as §4
[30] = Binding affinity to DDD hairpin DNA (unknown origin) in Tris-HCl buffer at pH 5.0 assessed as negligible changes in helicity band formation at 245nm at 1 mM incubated for 5 mins by CD spectra analysis; in short: as §4
Calf thymus DNA [31] = assay: Binding affinity to calf thymus DNA in Tris-HCl buffer at pH 5.0 assessed as dye aggregation in the DNA groove at 337nm at 1 mM incubated for 5 mins by UV spectra analysis; format: nucleic-acid assay; conditions: Bos taurus
In short: (§5)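 CT DNA (80 μM/bp) in 10 mM Tris-HCl pH 5.0 received small aliquots of ligand from a 1 mM stock; incubated 5 min at 20 °C. CD (average of three scans) and UV spectra recorded 215–350 nm in 0.5 nm increments under identical conditions.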

Calf thymus DNA [32] = assay: Binding affinity to calf thymus DNA in Tris-HCl buffer at pH 5.0 assessed as dye aggregation in the DNA groove at 310nm at 1 mM incubated for 5 mins by UV spectra analysis; format: nucleic-acid assay; conditions: Bos taurus; in short: as §5

Compound	C50 (DNA [1]) [µM]	C50 (DNA [2]) [µM]	K [3]	C50 [4] [µM]	ΔTm (Calf thymus DNA [5]) [°C]	C50 [6] [µM]	Activity (Calf thymus DNA [7])	K [8]	K [9]	Activity (Calf thymus DNA [10])	K [12]	C50 [13] [µM]	C50 [14] [µM]	C50 [16] [µM]	C50 [17] [µM]	C50 (AT rich DNA [18]) [µM]	K (AT rich DNA [20])	K [22] [M⁻¹]	further results
CN(C)c1ccc(C(=C2C=CC(=[N+](C)C)C=C2)c2ccccc2-c2ccccc2-c2ccccc2C(=C2C=CC(=[N+](C)C)C=C2)c2ccc(N(C)C)cc2)cc1			21.1 10^5/M		3.6	0.54	Active	1.14 10^5/M	21.1 10^5/M	Active	1.8 10^5/M	0.69	0.51	0.57	0.56	1.11	0.32 10^5/M	114000	Activity (Calf thymus DNA [11]): Dose-Dependent Effect; Activity (Calf thymus DNA [15]): Active; Activity (Calf thymus DNA [19]): Active; IC50 (DNA [21]): 67 µM
CC1=CC(=[N+](C)C)C=CC1=C(c1ccc(N(C)C)cc1C)c1ccc(N(C)C)cc1C	2.3	2.4	1.2 10^5/M	7.21	2.6														
CN(C)c1ccc(C(=C2C=CC(=[N+](C)C)C=C2)c2ccc(C#Cc3cc4c(cc3C#Cc3ccc(C(=C5C=CC(=[N+](C)C)C=C5)c5ccc(N(C)C)cc5)cc3)OCO4)cc2)cc1			0.5 10^5/M		2.6	1.27						2.22	1.32	1.95	1.91	1.52			
CN(C)c1ccc(C(=C2C=CC(=[N+](C)C)C=C2)c2ccc(-c3cc4c(cc3-c3ccc(C(=C5C=CC(=[N+](C)C)C=C5)c5ccc(N(C)C)cc5)cc3)OCO4)cc2)cc1			2.4 10^5/M		2.6	1.47						1.23	1.25	1.42	1.32	1.36			
CN(C)c1ccc(C(=C2C=CC(=[N+](C)C)C=C2)c2ccc(/C=C/c3cc4c(cc3/C=C/c3ccc(C(=C5C=CC(=[N+](C)C)C=C5)c5ccc(N(C)C)cc5)cc3)OCO4)cc2)cc1			7.5 10^5/M		3.3	0.78	Active	49.8 10^5/M	7.54 10^5/M	Active	2.22 10^5/M	1.27	1.1	1.8	1.12	1.21	5.79 10^5/M	32000	Activity (Calf thymus DNA [24]): Dose-Dependent Effect; Activity (Calf thymus DNA [25]): Active; deltaH (Calf thymus DNA [26]): 85.8 kcal/mol; Activity [27]: Active; Ratio (Calf thymus DNA [23]): > 8; deltaS (Calf thymus DNA [28]): 0.316 kcal/mol; Activity [29]: Active; Activity [30]: Active; IC50 (DNA [21]): 5.4 µM
CN(C)c1ccc(C(=C2C=CC(=[N+](C)C)C=C2)c2ccc(OCc3ccccc3COc3ccc(C(=C4C=CC(=[N+](C)C)C=C4)c4ccc(N(C)C)cc4)cc3)cc2)cc1			20.5 10^5/M		0.9	1.57	Active	29.1 10^5/M	20.5 10^5/M	Active	1.32 10^5/M	2.64	1	1.56	1.09	2.08	1.3 10^5/M	5.06e+06	Activity (Calf thymus DNA [24]): Dose-Dependent Effect; Activity (Calf thymus DNA [25]): Active; deltaH (Calf thymus DNA [26]): -44.7 kcal/mol; Activity (Calf thymus DNA [31]): Active; deltaS (Calf thymus DNA [28]): -0.12 kcal/mol; Activity (Calf thymus DNA [32]): Active

Continued, in another order:

C50 (DNA [1]) [µM]	C50 (DNA [2]) [µM]	K [3]	C50 [4] [µM]	ΔTm (Calf thymus DNA [5]) [°C]	C50 [6] [µM]	Activity (Calf thymus DNA [7])	K [8]	K [9]	Activity (Calf thymus DNA [10])	K [12]	C50 [13] [µM]	C50 [14] [µM]	C50 [16] [µM]	C50 [17] [µM]	C50 (AT rich DNA [18]) [µM]	K (AT rich DNA [20])	K [22] [M⁻¹]	Compound	further results
0.32	0.52	3.1 10^5/M	0.88	4.6														CN(C)c1ccc(C(=C2C=CC(=[N+](C)C)C=C2)c2ccc3cc(N(C)C)ccc3c2)cc1	
2.75	2.61	96.4 10^5/M	2.99	6.2														CN(C)c1ccc(C(=C2C=CC(=[N+](C)C)C=C2)c2ccc(N(C)C)c(-c3ccccc3)c2)cc1	Ratio (Calf thymus DNA [23]): 2.3
2.71	3.13	48.7 10^5/M	3.36	2.2														CN(C)c1ccc(C(=C2C=CC(=[N+](C)C)C(c3ccccc3)=C2)c2ccc(N(C)C)c(-c3ccccc3)c2)cc1-c1ccccc1	
1.81	1.83	0.3 10^5/M	2.09	1.6														CN(C)c1ccc(C(=C2C=CC(=[N+](C)C)C=C2)c2ccc(N(C)C)c(-c3ccccc3)c2)cc1-c1ccccc1	
